The results in this text go back to PubChem BioAssay AID488936 (Broad Institute, 2010).

Calls of active or inactive are those of the source.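 The calls were made as follows: active = compounds lowering caspase luminescence whose fitted AC50 is at most ten times their top valid dose; inconclusive = flat partial inhibition or a poor quality curve fit; inactive = the rest.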

The test is described as follows: suppressors of cytokine-driven caspase-3/7 activity, dose response, orthogonal assay for beta-cell apoptosis inhibitor project, INS-1E rat cells, dry powder, set 2 (AID 488936). The following applies: INS-1E cytokine-induced caspase-3/7 luminescence, 48 h. In a few lines:
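Assay system: rat INS-1E insulinoma cells. Also added: IFN-gamma, TNF-alpha and IL-1β cytokine cocktail. Timing: 48 h cytokine plus compound exposure, then 1 h reagent, room temperature. Technique: Caspase-Glo 3/7 luminescence. Read-out: Caspase-3/7 IC50 from dose-response. Control set: SAHA positive control.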

For `COc1ccc(S(=O)(=O)N(C)C[C@@H]2Oc3c(cccc3N(C)C)C(=O)N([C@@H](C)CO)C[C@H]2C)cc1`, the activity change, negative = inhibition (at 23.5 µM (top of the series)) was -4.48% (inactive). For `COc1ccc(NC(=O)Nc2cccc3c2O[C@@H](CN(C)S(=O)(=O)c2ccc(OC)cc2)[C@H](C)CN([C@@H](C)CO)C3=O)cc1`, the activity change, negative = inhibition (at 26 µM (top of the series)) was -9.51% (inactive). For the compound `COc1ccc(S(=O)(=O)N(C)C[C@@H]2Oc3c(NS(=O)(=O)c4ccc(F)cc4)cccc3C(=O)N([C@@H](C)CO)C[C@H]2C)cc1`, the activity change, negative = inhibition (at 26 µM (top of the series)) is -9.27% (inactive). For `C[C@@H]1CN([C@H](C)CO)C(=O)c2cccc(NC(=O)Nc3ccc(F)cc3)c2O[C@H]1CN(C)S(=O)(=O)c1ccc(Cl)cc1`, the activity change, negative = inhibition (at 26 µM (top of the series)) is 10.4% (inactive). In the case of `C[C@@H]1CN([C@@H](C)CO)C(=O)c2cccc(NC(=O)Nc3ccc(F)cc3)c2O[C@H]1CN(C)S(=O)(=O)c1ccc(F)cc1`, the activity change, negative = inhibition (at 26 µM (top of the series)) is -8.56% (inactive). Same read-out and setting: for `N#Cc1ccc2cc(Br)c(C(F)(F)P(=O)(O)O)cc2c1` the value was -14.1% (inactive). For the compound `COc1ccc(S(=O)(=O)N(C)C[C@@H]2Oc3c(NS(=O)(=O)c4ccc(C)cc4)cccc3C(=O)N([C@@H](C)CO)C[C@H]2C)cc1`, the activity change, negative = inhibition (at 23.5 µM (top of the series)) was -2.16% (inactive). In the case of `Cc1ccc(S(=O)(=O)N(C)C[C@@H]2Oc3c(NC(=O)Nc4ccc(F)cc4)cccc3C(=O)N([C@@H](C)CO)C[C@H]2C)cc1`, where the note is “at 26 µM (top of the series)”, the activity change, negative = inhibition is -11% (inactive). The same measure, in the same setting: the figure for `COc1ccc(S(=O)(=O)N(C)C[C@@H]2Oc3c(NC(=O)Nc4cccc5ccccc45)cccc3C(=O)N([C@@H](C)CO)C[C@H]2C)cc1OC` is -11.6% (inactive). In the case of `C[C@@H]1CN([C@@H](C)CO)C(=O)c2cccc(NC(=O)Nc3cccc4ccccc34)c2O[C@H]1CN(C)C(=O)NC1CCCCC1`, the activity change, negative = inhibition (at 26 µM (top of the series)) was 27.4% (inactive).

Take `COc1ccc(S(=O)(=O)N(C)C[C@H]2Oc3c(NC(=O)Nc4cccc5ccccc45)cccc3C(=O)N([C@@H](C)CO)C[C@@H]2C)cc1`: the activity change, negative = inhibition (at 26 µM (top of the series)) was -9.65% (inactive). The same measure, in the same setting: for `C[C@@H]1CN([C@@H](C)CO)C(=O)c2cccc(NC(=O)Nc3cccc4ccccc34)c2O[C@H]1CN(C)S(=O)(=O)c1ccccc1F` the value was 21.8% (inactive); for `COc1ccc(S(=O)(=O)N(C)C[C@@H]2Oc3c(NC(=O)c4cnccn4)cccc3C(=O)N([C@@H](C)CO)C[C@H]2C)cc1`, -2.35% (inactive).

As to `COc1ccc(S(=O)(=O)N(C)C[C@@H]2Oc3c(NS(=O)(=O)c4cn(C)cn4)cccc3C(=O)N([C@@H](C)CO)C[C@H]2C)cc1`, the activity change, negative = inhibition (at 26 µM (top of the series)) was -6.15% (inactive). For the compound `COc1ccc(S(=O)(=O)N(C)C[C@@H]2Oc3c(NC(=O)Nc4cccc5ccccc45)cccc3C(=O)N([C@@H](C)CO)C[C@H]2C)c(OC)c1`, where the note is “at 26 µM (top of the series)”, the activity change, negative = inhibition was -12.9% (inactive).

Take `C[C@@H]1CN([C@@H](C)CO)C(=O)c2cccc(NC(=O)Nc3cccc4ccccc34)c2O[C@H]1CN(C)S(=O)(=O)c1cccs1`: under “at 26 µM (top of the series)”, the activity change, negative = inhibition is 4.63% (inactive).

For the compound `Cc1ccc(S(=O)(=O)N(C)C[C@@H]2Oc3c(NC(=O)Nc4ccccc4)cccc3C(=O)N([C@@H](C)CO)C[C@H]2C)cc1`, the activity change, negative = inhibition (at 26 µM (top of the series)) is -11.7% (inactive). Same read-out and setting: the figure for `Cc1ccc(S(=O)(=O)N(C)C[C@@H]2Oc3c(NC(=O)Nc4ccc(F)cc4)cccc3C(=O)N([C@H](C)CO)C[C@H]2C)cc1` is -5.96% (inactive). Still for that read-out and setting: the figure for `C[C@@H]1CN([C@H](C)CO)C(=O)c2cccc(NC(=O)Nc3ccccc3)c2O[C@H]1CN(C)S(=O)(=O)c1ccc(F)cc1` is -4.27% (inactive); for `C[C@@H]1CN([C@@H](C)CO)C(=O)c2cccc(NC(=O)Nc3cccc4ccccc34)c2O[C@H]1CN(C)S(=O)(=O)c1ccccc1` it is 6.84% (inactive). As for `COc1ccc(S(=O)(=O)N(C)C[C@@H]2Oc3c(NC(=O)C4CC4)cccc3C(=O)N([C@@H](C)CO)C[C@H]2C)cc1`, where the note is “at 23.5 µM (top of the series)”, the activity change, negative = inhibition was -6.93% (inactive). With `COc1ccc(S(=O)(=O)N(C)C[C@@H]2Oc3c(NC(=O)NC4CCCCC4)cccc3C(=O)N([C@@H](C)CO)C[C@H]2C)cc1`, the activity change, negative = inhibition (at 26 µM (top of the series)) was -7.02% (inactive). On the same count and under the same terms, the figure for `COc1ccc(S(=O)(=O)N(C)C[C@@H]2Oc3c(NC(=O)Nc4ccc5c(c4)OCO5)cccc3C(=O)N([C@@H](C)CO)C[C@H]2C)cc1` is -4.99% (inactive); for `COc1ccc(S(=O)(=O)N(C)C[C@@H]2Oc3c(NS(C)(=O)=O)cccc3C(=O)N([C@@H](C)CO)C[C@H]2C)cc1` it is -6.62% (inactive). Regarding `COc1ccc(S(=O)(=O)N(C)C[C@@H]2Oc3c(NS(=O)(=O)c4ccc(Cl)cc4)cccc3C(=O)N([C@@H](C)CO)C[C@H]2C)cc1`, the activity change, negative = inhibition (at 26 µM (top of the series)) was -4.43% (inactive). On the same count and under the same terms, for `C[C@@H]1CN([C@@H](C)CO)C(=O)c2cccc(NC(=O)Nc3cccc4ccccc34)c2O[C@H]1CN(C)S(=O)(=O)c1cccc(F)c1` the value was 6.97% (inactive); for `C[C@@H]1CN([C@@H](C)CO)C(=O)c2cccc(NC(=O)Nc3cccc4ccccc34)c2O[C@H]1CN(C)S(=O)(=O)c1ccc2ncsc2c1`, -18.8% (inactive). For the compound `COc1ccc(S(=O)(=O)N(C)C[C@H]2Oc3c(NC(=O)Nc4cccc5ccccc45)cccc3C(=O)N([C@H](C)CO)C[C@@H]2C)cc1`, the activity change, negative = inhibition (at 26 µM (top of the series)) is 3.23% (inactive).

As for `COc1ccc(S(=O)(=O)N(C)C[C@@H]2Oc3ccc(NC(=O)Nc4cccc5ccccc45)cc3C(=O)N([C@@H](C)CO)C[C@H]2C)cc1`, the activity change, negative = inhibition (at 26 µM (top of the series)) is 5.17% (inactive). On the same count and under the same terms, the figure for `Cc1ccc(S(=O)(=O)N(C)C[C@H]2Oc3c(NC(=O)Nc4cccc5ccccc45)cccc3C(=O)N([C@@H](C)CO)C[C@@H]2C)cc1` is 29.7% (inactive); for `COc1ccccc1S(=O)(=O)N(C)C[C@@H]1Oc2c(NC(=O)Nc3cccc4ccccc34)cccc2C(=O)N([C@@H](C)CO)C[C@H]1C` it is -13% (inactive); for `C[C@@H]1CN([C@@H](C)CO)C(=O)c2cccc(NC(=O)Nc3cccc4ccccc34)c2O[C@H]1CN(C)S(=O)(=O)c1ccc2c(c1)OCC2` it is 3.67% (inactive). Still for that read-out and setting: for `C[C@@H]1CN([C@@H](C)CO)C(=O)c2cccc(NC(=O)Nc3cccc4ccccc34)c2O[C@H]1CN(C)CC1CC1` the value was -6.43% (inactive); for `COc1ccc(S(=O)(=O)N(C)C[C@@H]2Oc3c(NC(=O)Nc4cccc5ccccc45)cccc3C(=O)N([C@H](C)CO)C[C@@H]2C)cc1`, -4.27% (inactive); for `C[C@@H]1CN([C@H](C)CO)C(=O)c2cccc(NC(=O)Nc3cccc4ccccc34)c2O[C@H]1CN(C)S(=O)(=O)c1ccc(Cl)cc1`, -4.82% (inactive). `COc1ccc(S(=O)(=O)N(C)C[C@@H]2Oc3c(NC(=O)Nc4cccc5ccccc45)cccc3C(=O)N(C(C)C)C[C@H]2C)cc1`: for the setting “at 26 µM (top of the series)”, the activity change, negative = inhibition is -6.92% (inactive). Consider `C[C@@H]1CN([C@@H](C)CO)C(=O)c2cccc(NC(=O)Nc3ccc(F)cc3)c2O[C@H]1CN(C)S(=O)(=O)c1ccc(Cl)cc1`, for which, under “at 26 µM (top of the series)”, the activity change, negative = inhibition was -5.69% (inactive).
